A short description of series [1]: Cytotoxicity against human HepG2 2.2.15 cells assessed as reduction in cell viability measured after 72 hrs by MTT assay. Format: cell-based. In short, it runs like this: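 HepG2 2.2.15 cells (HBV-producing; grown in DMEM with 10% FBS, penicillin/streptomycin and 0.38 mg/mL G418) seeded in 96-well plates and grown 24 h, then treated 72 h with compounds. Viability read by MTT absorbance at 490 nm relative to untreated cells. CC50 is the dose causing 50% cell death.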
For orientation: Formazan colour is commonly taken as a measure of viable cells.

Series [2] relates to Hepatitis B virus. Put plainly: Antiviral activity against HBV infected in human HepG2.2.15 cells assessed as inhibition of DNA replication at 0.8 uM supplemented with fresh medium containing compound every 2 days for 6 days by RT-PCR analysis relative to control. Format: functional. The conditions noted are these: HepG2 2.2.15, 144 h, time 6 day. A digest of the protocol: (§1)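 HepG2 2.2.15 cells (2×10^5/well, 24-well) left 24 h to recover from trypsinization, then given fresh medium with compound (single-point screen at 0.8 μM), renewed every 2 days for 6 days. Intracellular HBV DNA extracted and quantified by real-time PCR. IC50 is the dose giving 50% inhibition of DNA replication, taken from dose–response.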

Series [3] can be described thus: Selectivity index, ratio of CC50 for human HepG2 2.2.15 cells to IC50 for antiviral activity against HBV infected in human HepG2.2.15 cells assessed as inhibition of DNA replication. Format: toxicity, cell-based. To be noted: read-out: Ratio CC50/IC50.
Series [4] relates to Hepatitis B virus. Kind of series: Antiviral activity against HBV infected in human HepG2.2.15 cells assessed as inhibition of DNA replication supplemented with fresh medium containing compound every 2 days for 6 days by RT-PCR analysis. Format: functional, organism-based. To be noted: HepG2 2.2.15. In short, it runs like this:
as §1

Series [5] deals with HepG2. Put plainly: Antiproliferative activity against human HepG2 cells assessed as inhibition of cell proliferation after 72 hrs by MTT assay. Format: functional, cell-based. To be noted: HepG2, 72 h. In short, it runs like this:
(§2)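 Cells seeded in 96-well plates and grown 24 h to reach exponential growth, then exposed to test compounds in culture medium for 72 h. Viability read by MTT absorbance at 490 nm relative to untreated cells. IC50 is the concentration giving 50% inhibition of proliferation.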

Series [6] concerns SK-HEP1. Put plainly: Antiproliferative activity against human SK-HEP1 cells assessed as inhibition of cell proliferation after 72 hrs by MTT assay. To be noted: SK-HEP1, 72 h. Format: functional, cell-based. A digest of the protocol: as §2
Series [7] deals with Huh-7. Kind of series: Antiproliferative activity against human Huh-7 cells assessed as inhibition of cell proliferation after 72 hrs by MTT assay. Format: functional, cell-based. To be noted: Huh-7, 72 h. In short, it runs like this: as §2
The test system of series [8] is Hepatitis B virus. Kind of series: Antiviral activity against HBV infected in human HepG2.2.15 cells assessed as inhibition of DNA replication at 10 uM supplemented with fresh medium containing compound every 2 days for 6 days by RT-PCR analysis relative to control. Format: functional. The conditions noted are these: HepG2 2.2.15, 144 h, time 6 day.
The subject of series [9] is Hepatitis B virus. Kind of series: Antiviral activity against lamivudine and entecavir-resistant HBV harboring rtL180 M/rtM204V/rtT184L mutant infected in human HepG2.2.15 cells assessed as inhibition of DNA replication at 10 uM supplemented with fresh medium containing compound every 2 days for 6 days by RT-PCR analysis relative to control. Format: functional. The conditions noted are these: HepG2 2.2.15, 144 h, time 6 day.

Series [10] deals with Hepatitis B virus. Kind of series: Antiviral activity against lamivudine and entecavir-resistant HBV harboring rtL180 M/rtM204V/rtT184L mutant infected in human HepG2.2.15 cells assessed as inhibition of DNA replication at 0.8 uM supplemented with fresh medium containing compound every 2 days for 6 days by RT-PCR analysis relative to control. Format: functional. To be noted: HepG2 2.2.15, 144 h, time 6 day.

Series [11] concerns Hepatitis B virus. Kind of series: Antiviral activity against HBV infected in human HepG2.2.15 cells assessed as inhibition of HBsAg production supplemented with fresh medium containing compound every 3 days for 6 days by EIA relative to control. Format: functional, HepG2 2.2.15. To be noted: time 6 day.
For series [12], the system named is Hepatitis B virus. Kind of series: Antiviral activity against HBV infected in human HepG2.2.15 cells assessed as inhibition of DNA replication at 100 uM supplemented with fresh medium containing compound every 2 days for 6 days by RT-PCR analysis relative to control. Format: functional. To be noted: HepG2 2.2.15, 144 h, time 6 day.
For series [13], the system named is Hepatitis B virus. Kind of series: Antiviral activity against lamivudine and entecavir-resistant HBV harboring rtL180 M/rtM204V/rtT184L mutant infected in human HepG2.2.15 cells assessed as inhibition of DNA replication at 100 uM supplemented with fresh medium containing compound every 2 days for 6 days by RT-PCR analysis relative to control. The conditions noted are these: HepG2 2.2.15, 144 h, time 6 day. Format: functional.

We go through 23 compounds from ChEMBL document CHEMBL4765418, “Discovery of novel quinazolinone derivatives as potential anti-HBV and anti-HCC agents” (Eur J Med Chem, 2020).

One may read the CC50 as the concentration that lowers cell viability or growth by half. By inhibition is commonly meant how much of the control response was suppressed. Broadly, the IC50 is the concentration needed to halve the response being measured. In the case of `COc1ccccc1CSc1nc2ccc(OCCN(C)C)cc2c(=O)n1Cc1ccco1`, in [1], the CC50 at 72 h was more than 10 µM. Also, the inhibition at 0.8 µM in [2] worked out at 67.1%. Further, the selectivity ratio in [3] is more than 13.9. Moreover, the results for the IC50 in [4] and in series [5] were 0.72 µM and more than 100 µM, respectively.

On to `COc1ccccc1CSc1nc2ccc(OCCN(C)C)cc2c(=O)n1Cc1ccccc1`, for which the cytotoxic concentration (CC50) at 72 h in [1] was more than 10 µM. In addition, the inhibition at 0.8 µM in series [2] came to 11.8%. Besides, the IC50 in series [5] is more than 20 µM.

With `CN(C)CCOc1ccc2nc(SCc3ccccc3)n(Cc3ccccc3)c(=O)c2c1`, in [1], the half-maximal cytotoxic concentration (CC50) at 72 h was more than 10 µM. The inhibition at 0.8 µM in series [2] is 65.5%. The selectivity ratio in [3] was more than 14.7. Besides, the IC50 in series [4] is 0.68 µM; in series [5], more than 20 µM.

Consider `CCN(CC)CCOc1ccc2nc(SCc3cc(C(C)=O)ccc3OC)n(Cc3ccccc3)c(=O)c2c1`, for which the CC50 at 72 h in series [1] is more than 10 µM. For the same compound, in [2], the inhibition at 0.8 µM turned out to be 4.93%. Moreover, the IC50 in [5] is more than 20 µM.

Turning to `CNC(=O)c1cc(Oc2ccc(NC(=O)Nc3ccc(Cl)c(C(F)(F)F)c3)cc2)ccn1` [SORAFENIB], the concentration for half-maximal inhibition (IC50) came out at 9.64 µM in series [6], 7.92 µM in [7] and 7.67 µM in series [5].

On to `CCN(CC)CCOc1ccc2nc(SCc3ccccc3)n(Cc3ccccc3)c(=O)c2c1`, for which the CC50 at 72 h in series [1] is more than 10 µM. Also, the inhibition at 0.8 µM in series [2] stood at 64.5%. Also, the selectivity ratio in series [3] is more than 15.2. The values for the IC50 in [4] and in series [5] were 0.66 µM and more than 20 µM, respectively.

Turning to `CCN(CC)CCOc1ccc2nc(SCc3cc(C(C)=O)ccc3OC)n(Cc3ccco3)c(=O)c2c1`, the half-maximal cytotoxic concentration (CC50) at 72 h in series [1] was more than 10 µM. Moreover, the inhibition at 0.8 µM in [2] was found to be 45.2%. For the same compound, the half-inhibitory concentration (IC50) in series [5] turned out to be 17 µM.

With `O=c1[nH]cc(F)c(=O)[nH]1` [FLUOROURACIL], in series [5], the half-maximal inhibitory concentration (IC50) was 8.69 µM.

`COc1ccc(C(C)=O)cc1CSc1nc2ccc(OCCN(C)C)cc2c(=O)n1Cc1ccccc1`: in [1], the CC50 at 72 h was more than 10 µM. In addition, the inhibition at 0.8 µM in series [2] is 15.6%. Also, in series [5], the IC50 is 19 µM.

Turning to `C=C1[C@H](CO)[C@@H](O)C[C@@H]1n1cnc2c(=O)[nH]c(N)nc21` [ENTECAVIR], the inhibition at 10 µM worked out at 96.9% in [8] and 18.9% in series [9].

As to `COc1ccccc1CSc1nc2ccc(OCCCN(C)C)cc2c(=O)n1Cc1ccco1`, the half-maximal cytotoxic concentration (CC50) at 72 h in [1] is 8.38 µM. In addition, the inhibition at 0.8 µM in series [2] was found to be 34.4%. Besides, in [5], the half-inhibitory concentration (IC50) was determined as 6.76 µM.

`CCN(CC)CCOc1ccc2nc(SCc3ccccc3)n(Cc3ccco3)c(=O)c2c1`: the inhibition at 0.8 µM worked out at 58.9% in series [10] and 67.5% in [2]. For the same compound, the CC50 at 72 h in series [1] is more than 10 µM. In series [11], the “inhibition (INH)” value is given as 13.64%. Besides, in [3], the selectivity ratio was more than 15.9. Moreover, the IC50 was 0.63 µM in series [4] and 17.3 µM in series [5].

Regarding `COc1ccccc1CSc1nc2ccc(OCCCN(C)C)cc2c(=O)n1Cc1cccs1`, the CC50 at 72 h in series [1] is more than 10 µM. For the same compound, in series [2], the inhibition at 0.8 µM stood at 21.6%. Further, in [5], the IC50 came out at 8.81 µM.

For `CN(C)CCCOc1ccc2nc(SCc3ccccc3)n(Cc3ccccc3)c(=O)c2c1`, the CC50 at 72 h in series [1] is more than 10 µM. Also, the inhibition at 0.8 µM in series [2] is 42.8%. The 50% inhibitory concentration (IC50) in series [5] is more than 20 µM.

Regarding `Nc1ccn([C@@H]2CS[C@H](CO)O2)c(=O)n1` [LAMIVUDINE], the CC50 at 72 h in series [1] is more than 100 µM. In addition, the inhibition at 100 µM in [12] was 90%; in series [13], 15.7%. The inhibition at 0.8 µM in series [2] is 84.4%. Further, in [11], the “inhibition (INH)” value is listed as 9.09%. In addition, in series [3], the selectivity ratio is more than 1000. The IC50 in series [4] was less than 0.1 µM.

Take `CN(C)CCOc1ccc2nc(SCc3ccccc3)n(Cc3cccs3)c(=O)c2c1`: in series [1], the CC50 at 72 h was more than 10 µM. The inhibition at 0.8 µM in series [2] worked out at 53.6%. In series [3], the selectivity ratio was more than 13. In addition, the IC50 in series [4] was found to be 0.77 µM.

On to `COc1ccc(C(C)=O)cc1CSc1nc2ccc(OCCN(C)C)cc2c(=O)n1Cc1ccco1`, for which, in series [1], the cytotoxic concentration (CC50) at 72 h was more than 10 µM. The inhibition at 0.8 µM in [2] came out at 20.7%. In addition, the IC50 in [5] worked out at 11.3 µM.

Consider `COc1ccc(C(C)=O)cc1CSc1nc2ccc(OCCCN(C)C)cc2c(=O)n1Cc1ccco1`, for which the half-maximal cytotoxic concentration (CC50) at 72 h in [1] is more than 10 µM. Also, the inhibition at 0.8 µM in series [2] was 54.2%. In addition, in [3], the selectivity ratio was more than 12.7. Further, the concentration for half-maximal inhibition (IC50) in series [4] was 0.79 µM; in series [5], 9.4 µM.

Turning to `COc1ccccc1CSc1nc2ccc(OCCCN(C)C)cc2c(=O)n1Cc1ccccc1`, the cytotoxic concentration (CC50) at 72 h in [1] was more than 10 µM. Moreover, the inhibition at 0.8 µM in [2] stood at 3.66%. In addition, the IC50 in [5] amounted to 11.8 µM.

With `CN(C)CCOc1ccc2nc(SCc3ccccc3)n(Cc3ccco3)c(=O)c2c1`, in series [1], the CC50 at 72 h is more than 10 µM. Besides, the inhibition at 0.8 µM in series [2] amounted to 21.7%. Also, in series [5], the IC50 is 17.5 µM.

As for `CCN(CC)CCOc1ccc2nc(SCc3ccccc3OC)n(Cc3ccco3)c(=O)c2c1`, the CC50 at 72 h in series [1] is more than 10 µM. Also, the inhibition at 0.8 µM in series [2] came to 52.6%. Besides, the selectivity ratio in series [3] is more than 13. In addition, the IC50 in series [4] turned out to be 0.77 µM; in [5] it was 19 µM.

Turning to `COc1ccc(C(C)=O)cc1CSc1nc2ccc(OCCCN(C)C)cc2c(=O)n1Cc1cccs1`, the CC50 at 72 h in series [1] came out at 9.63 µM. The inhibition at 0.8 µM in series [2] is 0.16%. The 50% inhibitory concentration (IC50) in series [5] turned out to be 8.98 µM.

Regarding `CCN(CC)CCOc1ccc2nc(SCc3ccccc3OC)n(Cc3ccccc3)c(=O)c2c1`, the cytotoxic concentration (CC50) at 72 h in series [1] is more than 10 µM. Moreover, the inhibition at 0.8 µM in [2] stood at 9.8%. Moreover, in series [5], the IC50 is more than 20 µM.
